The source of these data is ChEMBL document CHEMBL1128202, “Identification of a series of 3-(benzyloxy)-1-azabicyclo[2.2.2]octane human NK1 antagonists” (J Med Chem, 1995).

pIC50: −log10 of the molar value.

The subject of one experiment is Cavia porcellus. The experiment can be described thus: Inhibition of SP-induced extravasation in the skin of guinea pig after intraperitoneal administration of a dose of 10 (ug/kg). The class given is functional. Put shortly:
(§1)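 Guinea pigs given test compound (po or ip); dorsal skin shaved and Evans blue (0.5 mL, 2.5 g/100 mL saline) injected iv. 10 min later, SP (0.5 pmol in 0.1% HSA saline) injected intradermally; 1 h exposure, then CO2 euthanasia. 6-mm punch biopsies of injection sites; dye extracted overnight in formamide at 45 °C. Read-out: % inhibition of Evans blue leakage.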
In general, Inhibition refers to the drop in the measured response relative to a control, in per cent. Take `FC(F)(F)c1cc(CO[C@H]2C3CCN(CC3)[C@H]2C(c2ccccc2)c2ccccc2)cc(C(F)(F)F)c1` [L-709210]: the Inhibition was 92%.

The test system of another experiment is Cavia porcellus. The experiment can be described thus: Inhibition of SP-induced extravasation in the skin of guinea pig after intraperitoneal administration of a dose of 3 (ug/kg). The experiment is classed as functional. In outline: as §1
On to `FC(F)(F)c1cc(CO[C@H]2C3CCN(CC3)[C@H]2C(c2ccccc2)c2ccccc2)cc(C(F)(F)F)c1` [L-709210], for which the Inhibition is 59%.

The subject of another experiment is Cavia porcellus. The experiment can be described thus: Inhibition of SP-induced extravasation in the skin of guinea pig after intraperitoneal administration of a dose of 1 (ug/kg). The experiment is classed as functional. Put shortly:
as §1
`FC(F)(F)c1cc(CO[C@H]2C3CCN(CC3)[C@H]2C(c2ccccc2)c2ccccc2)cc(C(F)(F)F)c1` [L-709210]: the Inhibition stood at 6%.

A further experiment relates to Cavia porcellus. Kind of experiment: Inhibition of SP-induced extravasation in the skin of guinea pig after […] administration of a dose of 10 (ug/kg). The class given is functional. In outline:
as §1
Take `Cc1cc(C)cc(COC2C3CCN(CC3)C2C(c2ccccc2)c2ccccc2)c1` (stereo in doubt; 73): the Inhibition worked out at 89%.

Another experiment deals with Cavia porcellus. The experiment can be described thus: Inhibition of SP-induced extravasation in the skin of guinea pig after oral administration of a dose of 10 (ug/kg). The class given is functional. In outline: as §1
For the compound `FC(F)(F)c1cc(CO[C@@H]2C3CCN(CC3)[C@@H]2C(c2ccccc2)c2ccccc2)cc(C(F)(F)F)c1`, the Inhibition is on record as -17%.
On the same count and under the same terms, the result for `FC(F)(F)c1cc(CO[C@H]2C3CCN(CC3)[C@@H]2C(c2ccccc2)c2ccccc2)cc(C(F)(F)F)c1` reads 70%; that for `Cc1cc(C)cc(COC2C3CCN(CC3)C2C(c2ccccc2)c2ccccc2)c1` (stereo in doubt; 72), 45%; that for `Cc1cc(C)cc(COC2C3CCN(CC3)C2C(c2ccccc2)c2ccccc2)c1` (stereo in doubt; 73), 40%.
The same measure, in the same setting: the result for `FC(F)(F)c1cc(CO[C@H]2C3CCN(CC3)[C@H]2C(c2ccccc2)c2ccccc2)cc(C(F)(F)F)c1` [L-709210] reads 76%.

For a further experiment, the system named is Cavia porcellus. Kind of experiment: Inhibition of SP-induced extravasation in the skin of guinea pig after intraperitoneal administration of a dose of 30 (ug/kg). The class given is functional. In outline: as §1
In the case of `FC(F)(F)c1cc(CO[C@H]2C3CCN(CC3)[C@H]2C(c2ccccc2)c2ccccc2)cc(C(F)(F)F)c1` [L-709210], the Inhibition amounted to 100%.

A further experiment deals with Substance-P receptor (Homo sapiens, UniProt P25103). Kind of experiment: Inhibition of binding of [125I]SP to the CHO cell line expressing human Tachykinin receptor 1. The class given is cell-based.
Chain of Substance-P receptor (P25103 whole entry): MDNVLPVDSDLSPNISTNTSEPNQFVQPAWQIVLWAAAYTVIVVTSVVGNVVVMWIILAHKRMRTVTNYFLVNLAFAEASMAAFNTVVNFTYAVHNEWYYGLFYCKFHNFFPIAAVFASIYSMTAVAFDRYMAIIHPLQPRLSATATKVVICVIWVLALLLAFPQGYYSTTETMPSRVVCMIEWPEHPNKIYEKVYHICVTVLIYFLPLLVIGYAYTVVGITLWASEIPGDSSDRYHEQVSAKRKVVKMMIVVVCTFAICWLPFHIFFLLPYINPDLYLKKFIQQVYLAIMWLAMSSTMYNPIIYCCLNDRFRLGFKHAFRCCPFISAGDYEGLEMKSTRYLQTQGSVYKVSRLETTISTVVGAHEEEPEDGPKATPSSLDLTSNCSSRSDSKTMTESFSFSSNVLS
One may read the pIC50 as the negative decadic logarithm of the IC50, by convention in mol/L. Lower therefore signals a large IC50. `FC(F)(F)c1cc(COC2C3CCN(CC3)C2C(c2ccccc2)C2CCCCC2)cc(C(F)(F)F)c1` (stereo not given) had a negative-log IC50 (pIC50) of 8.12.
Compound `Clc1cccc(COC2C3CCN(CC3)C2C(c2ccccc2)c2ccccc2)c1` (stereo not given) had a pIC50 of 7.21.
Same read-out and setting: the value for `Cc1ccc(C)c(COC2C3CCN(CC3)C2C(c2ccccc2)c2ccccc2)c1` (stereo not given) was 7.44.
On the same count and under the same terms, the result for `FC(F)(F)c1ccc(COC2C3CCN(CC3)C2C(c2ccccc2)c2ccccc2)cc1` (stereo not given) reads 6.43.
Compound `Clc1ccc(COC2C3CCN(CC3)C2C(c2ccccc2)c2ccccc2)cc1` (stereo not given) gave a pIC50 of 6.38. The pIC50 values of the last two compounds are within 0.2 log units of each other.
Still for that read-out and setting: the result for `c1ccc(COC2C3CCN(CC3)C2C(c2ccccc2)c2ccccc2)cc1` (stereo not given) reads 6.96.
The same measure, in the same setting: the result for `Cc1ccc(COC2C3CCN(CC3)C2C(c2ccccc2)c2ccccc2)cc1` (stereo not given) reads 6.61; that for `FC(F)(F)c1cc(COC2C3CCN(CC3)C2Cc2ccccc2)cc(C(F)(F)F)c1` (stereo not given), 6.99; that for `Brc1ccccc1COC1C2CCN(CC2)C1C(c1ccccc1)c1ccccc1` (stereo not given), 7.43.
Still for that read-out and setting: the result for `Fc1cc(F)cc(COC2C3CCN(CC3)C2C(c2ccccc2)c2ccccc2)c1` (stereo not given) reads 7.48; that for `FC(F)(F)c1cccc(COC2C3CCN(CC3)C2C(c2ccccc2)c2ccccc2)c1` (stereo not given), 6.52; that for `N#Cc1ccc(COC2C3CCN(CC3)C2C(c2ccccc2)c2ccccc2)cc1` (stereo not given), 6.02.
Consider `Fc1ccccc1COC1C2CCN(CC2)C1C(c1ccccc1)c1ccccc1` (stereo not given), for which the pIC50 is 7.03. Against the preceding compound, the pIC50 is 1.01 log units higher.
On the same count and under the same terms, the result for `Fc1cccc(COC2C3CCN(CC3)C2C(c2ccccc2)c2ccccc2)c1` (stereo not given) reads 7.43.
The same measure, in the same setting: the result for `Clc1ccccc1COC1C2CCN(CC2)C1C(c1ccccc1)c1ccccc1` (stereo not given) reads 7.10; that for `Cc1ccc(COC2C3CCN(CC3)C2C(c2ccccc2)c2ccccc2)cc1C` (stereo not given), 6.76; that for `Fc1ccc(COC2C3CCN(CC3)C2C(c2ccccc2)c2ccccc2)cc1` (stereo not given), 6.60.
On the same count and under the same terms, the value for `Fc1ccc(F)c(COC2C3CCN(CC3)C2C(c2ccccc2)c2ccccc2)c1` (stereo not given) was 6.97; that for `Cc1cc(C)cc(COC2C3CCN(CC3)C2Cc2ccccc2)c1` (stereo not given) was 6.97.
Take `FC(F)(F)c1ccccc1COC1C2CCN(CC2)C1C(c1ccccc1)c1ccccc1` (stereo not given): the pIC50 is 7.17. Compared with the last compound, the pIC50 is 0.20 log units higher.
For `c1ccc(Oc2cccc(COC3C4CCN(CC4)C3C(c3ccccc3)c3ccccc3)c2)cc1` (stereo not given), the pIC50 was 7.21.
`COc1cccc(COC2C3CCN(CC3)C2C(c2ccccc2)c2ccccc2)c1` (stereo not given) gave a negative logarithm of the IC50 (pIC50) of 7.25.
The same measure, in the same setting: the result for `Cc1cc(I)cc(COC2C3CCN(CC3)C2C(c2ccccc2)c2ccccc2)c1` (stereo not given) reads 9.49.
Same read-out and setting: the value for `FC(F)(F)c1cc(CO[C@@H]2C3CCN(CC3)[C@H]2C(c2ccccc2)c2ccccc2)cc(C(F)(F)F)c1` was 6.90.
On the same count and under the same terms, the value for `FC(F)(F)c1cc(CO[C@@H]2C3CCN(CC3)[C@@H]2C(c2ccccc2)c2ccccc2)cc(C(F)(F)F)c1` was 6.52; that for `Cc1cc(COC2C3CCN(CC3)C2C(c2ccccc2)c2ccccc2)cc([Si](C)(C)C)c1` (stereo not given) was 9.05; that for `N#Cc1ccccc1COC1C2CCN(CC2)C1C(c1ccccc1)c1ccccc1` (stereo not given) was 7.07.
`Cc1ccccc1COC1C2CCN(CC2)C1C(c1ccccc1)c1ccccc1` (stereo not given) gave a pIC50 of 6.82.
The same measure, in the same setting: the result for `Cc1cccc(COC2C3CCN(CC3)C2C(c2ccccc2)c2ccccc2)c1` (stereo not given) reads 7.70.
The same measure, in the same setting: the value for `N#Cc1cccc(COC2C3CCN(CC3)C2C(c2ccccc2)c2ccccc2)c1` (stereo not given) was 6.90; that for `c1ccc(CN[C@H]2C3CCN(CC3)[C@H]2C(c2ccccc2)c2ccccc2)cc1` was 10.07; that for `O=[N+]([O-])c1cccc(COC2C3CCN(CC3)C2C(c2ccccc2)c2ccccc2)c1` (stereo not given) was 6.71.
The same measure, in the same setting: the result for `FC(F)(F)c1cc(CO[C@H]2C3CCN(CC3)[C@@H]2C(c2ccccc2)c2ccccc2)cc(C(F)(F)F)c1` reads 9.70; that for `Clc1cc(Cl)cc(COC2C3CCN(CC3)C2C(c2ccccc2)c2ccccc2)c1` (stereo in doubt; 67), 8.46; that for `Clc1cc(Cl)cc(COC2C3CCN(CC3)C2C(c2ccccc2)c2ccccc2)c1` (stereo in doubt; 68), 8.05.
The compound `FC(F)(F)c1cc(COC2C3CCN(CC3)C2C(c2ccccc2)c2ccccc2)cc(C(F)(F)F)c1` (stereo in doubt; 69) gave a negative logarithm of the IC50 (pIC50) of 8.80.
Consider `FC(F)(F)c1cc(COC2C3CCN(CC3)C2C(c2ccccc2)c2ccccc2)cc(C(F)(F)F)c1` (stereo in doubt; 70), for which the pIC50 is 8.57.
Same read-out and setting: the value for `Cc1cc(C)cc(COC2C3CCN(CC3)C2C(c2ccccc2)c2ccccc2)c1` (stereo in doubt; 72) was 9.05; that for `Cc1cc(C)cc(COC2C3CCN(CC3)C2C(c2ccccc2)c2ccccc2)c1` (stereo in doubt; 73) was 9.59; that for `COc1cc(COC2C3CCN(CC3)C2C(c2ccccc2)c2ccccc2)cc(OC)c1` (stereo in doubt; 75) was 8.03.
In turn, `COc1cc(COC2C3CCN(CC3)C2C(c2ccccc2)c2ccccc2)cc(OC)c1` (stereo in doubt; 76) had a pIC50 of 8.08.
The same measure, in the same setting: the result for `COc1cc(C)cc(COC2C3CCN(CC3)C2C(c2ccccc2)c2ccccc2)c1` (stereo in doubt; 77) reads 8.72; that for `COc1cc(C)cc(COC2C3CCN(CC3)C2C(c2ccccc2)c2ccccc2)c1` (stereo in doubt; 78), 8.82; that for `Cc1cc(C)cc(COC2C3CCN(CC3)C2C(Cc2ccccc2)c2ccccc2)c1` (stereo in doubt; 85), 8.49.
In turn, `Cc1cc(C)cc(COC2C3CCN(CC3)C2C(Cc2ccccc2)c2ccccc2)c1` (stereo in doubt; 86) showed a pIC50 of 7.64.
Same read-out and setting: the value for `FC(F)(F)c1cc(COC2C3CCN(CC3)C2C(Cc2ccccc2)c2ccccc2)cc(C(F)(F)F)c1` (stereo in doubt; 87) was 8.41; that for `FC(F)(F)c1cc(COC2C3CCN(CC3)C2C(Cc2ccccc2)c2ccccc2)cc(C(F)(F)F)c1` (stereo in doubt; 88) was 6.37.
Same read-out and setting: the result for `FC(F)(F)c1cc(COC2C3CCN(CC3)C2C(Cc2ccccc2)c2ccccc2)cc(C(F)(F)F)c1` (stereo in doubt; 89) reads 8.00.
With `Cc1cc(C)cc(COC2C3CCN(CC3)C2C(Cc2ccccc2)c2ccccc2)c1` (stereo in doubt; 90), the pIC50 is 6.45. This pIC50 lies 1.55 log units lower than the previous one.
With `FC(F)(F)c1cc(CO[C@H]2C3CCN(CC3)[C@H]2C(c2ccccc2)c2ccccc2)cc(C(F)(F)F)c1` [L-709210], the pIC50 is 9.70. This pIC50 is 3.25 log units higher than that of the compound before.
